Data published in ChEMBL document CHEMBL1123585, “Differential effects of N-terminal modifications on the biological potencies of growth hormone releasing factor analogues with varying chain lengths” (1987).

Columns and labels:
[1] = molecular target: T1, Growth hormone-releasing hormone receptor (Rattus norvegicus) (UniProt Q02644); experiment: In vitro rat pituitary cell growth hormone response was obtained; type: functional, cell-based; conditions: Pituitary gland cell
T1 sequence (whole entry): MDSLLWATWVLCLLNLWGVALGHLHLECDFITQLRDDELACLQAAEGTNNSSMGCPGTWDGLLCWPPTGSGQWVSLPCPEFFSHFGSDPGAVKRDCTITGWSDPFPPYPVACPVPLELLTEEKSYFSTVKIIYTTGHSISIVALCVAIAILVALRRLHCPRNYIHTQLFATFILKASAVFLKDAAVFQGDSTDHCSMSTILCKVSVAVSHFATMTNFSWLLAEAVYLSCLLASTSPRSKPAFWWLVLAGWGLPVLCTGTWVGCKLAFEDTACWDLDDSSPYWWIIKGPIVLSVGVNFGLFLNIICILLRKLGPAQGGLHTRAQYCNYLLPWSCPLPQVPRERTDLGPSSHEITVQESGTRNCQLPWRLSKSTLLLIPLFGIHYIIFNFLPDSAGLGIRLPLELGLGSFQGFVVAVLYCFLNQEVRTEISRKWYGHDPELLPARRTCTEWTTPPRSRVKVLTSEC

[2] = molecular target: T1, Growth hormone-releasing hormone receptor (Rattus norvegicus); experiment: Effect on growth hormone release(GRF) was determined in nembutal-anesthetized rat, at dose of 10 ug/100 g body weight.; type: functional
Outline: (§1)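 Male Charles River rats (175-275 g), anesthetized with sodium pentobarbital 6 mg/100 g body weight. Six to nine per group. Peptide or saline given subcutaneously in 0.5 mL, 30 min after anesthetic. Jugular vein blood taken 15 min post-injection. Plasma GH measured by radioimmunoassay and reported as ng/mL, mean ± SEM.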

[3] = molecular target: T1, Growth hormone-releasing hormone receptor (Rattus norvegicus); experiment: Tested for the potency of growth hormone (GRF) on subcutaneous administration in anesthetized male Charles River rats; type: functional, organism-based
Outline: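 Pentobarbital-anesthetized male rats (175-275 g), six to nine per group, received two subcutaneous doses of analogue or of reference GRF(1-29)NH2, in 0.5 mL, 30 min after anesthesia. Plasma GH measured by RIA 15 min later. Potency with 95% confidence limits calculated from a four-point assay design by the Pugsley method.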

Rattus norvegicus = experiment: Effect on growth hormone release(GRF) was determined in nembutal-anesthetized rat, at dose of 4 ug/100 g body weight.; type: functional, organism-based; outline: as §1

CC[C@H](C)[C@H](NC(=O)[C@H](C)NC(=O)[C@@H](CC(=O)O)NC(=O)[C@H](C)NC(=O)[C@@H](N)Cc1ccc(O)cc1)C(=O)N[C@@H](Cc1ccccc1)C(=O)N[C@H](C(=O)N[C@H](CC(N)=O)C(=O)N[C@@H](CO)C(=O)N[C@@H](Cc1ccc(O)cc1)C(=O)N[C@@H](CCCN=C(N)N)C(=O)N[C@@H](CCCCN)C(=O)N[C@H](C(=O)N[C@@H](CC(C)C)C(=O)NCC(=O)N[C@@H](CCC(N)=O)C(=O)N[C@@H](CC(C)C)C(=O)N[C@@H](CO)C(=O)N[C@@H](C)C(=O)N[C@@H](CCCN=C(N)N)C(=O)N[C@@H](CCCCN)C(=O)N[C@@H](CC(C)C)C(=O)N[C@@H](CC(C)C)C(=O)N[C@@H](CCC(N)=O)C(=O)N[C@@H](CC(=O)O)C(=O)N[C@H](C(=O)N[C@@H](CC(C)C)C(N)=O)[C@@H](C)CC)C(C)C)[C@@H](C)O
Potency [1]: 83% | Plasma GH release [2]: 2170 ng/mL | Potency [3]: 199% | Plasma GH release (Rattus norvegicus): 899 ng/mL
